Measured values reported in PubChem BioAssay AID504414 (Broad Institute, 2011).
The campaign covered roughly 330,000 compounds. About 55 (0.02%) were called active.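 The calls were made as follows: active = highest replicate inhibition of at least 40%; inactive = the rest.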 Shown is part of a subset that was picked to be rich in actives.

Target: Golgi-associated PDZ and coiled-coil motif-containing protein (Homo sapiens) (UniProt Q9HD26)
Experiment: CAL PDZ peptide-binding inhibitors, primary screen, biochemical, fluorescence polarization, Cer-tagged CAL PDZ, HTS (AID 504414);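 also: plate controls were DMSO neutral control wells for no effect and unlabeled competitor peptide control wells for full effect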
Conditions: purified CAL PDZ, TMR-peptide fluorescence polarization, 1 h; at 20 µM; stronger effect = higher value
Outline: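 Assay system – tagged CAL PDZ protein CerCALP, purified · Timing – 1 h at RT · Compound – single point, 20 µM · Measured by – fluorescence polarization from S- and P-plane intensities, G-factor corrected · Evaluation – inhibition from polarization loss · Probe or stimulus – TMR reporter peptide T*-PRC34 · Buffer or medium – pH 7.4 phosphate-saline buffer, reducing agent, detergent, IgG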

inhibition, inactive:
O=C(O)CCC(=O)Nc1ccc(OCC2CCCO2)cc1 (centres undefined) -0.764%
CC(C)(C)C(=O)N(Cc1ccccc1)c1ccccn1 0.0459%
Cc1ccccc1OCCC(=O)OCC(=O)NCCc1ccc(S(N)(=O)=O)cc1 -0.918%
CSCC[C@H](NC(=O)NCc1cccs1)C(=O)O 1.04%
COc1cc2c(cc1OC)C1C(=O)c3cc(OS(C)(=O)=O)c(OC)cc3C1N(C)C2=O (centres undefined) -0.086%
CC(OC(=O)c1ccc(-n2cnnn2)cc1)C(=O)NCc1ccccc1 (centres undefined) -0.615%
COC(=O)c1cc(C(=O)N(Cc2ccccc2)c2ccccn2)cc([N+](=O)[O-])c1 -1.95%
COc1ccccc1C(=O)NCCC(=O)NC1=NCCS1 0.112%
CN(C)S(=O)(=O)Oc1ccccc1C(=O)Nc1ccccc1Cl -2.53%
Nc1cc2c(cc1Br)-c1ccc(F)cc1C2=O -0.277%
COc1cc(NC(=O)c2ccc3c(c2)OCO3)ccc1NC(=O)c1cccs1 -2.17%
COc1ccc(Cl)cc1S(=O)(=O)N1CCC(O)(c2ccc(Cl)cc2)CC1 0.846%
O=c1[nH]oc(O)c1-c1ncc(C(F)(F)F)cc1Cl -0.466%
O=C(O)C1C2C=CC(O2)C1C(=O)Nc1ccccn1 (centres undefined) 0.325%
FC(F)(F)c1cc(C(F)(F)F)c2ccc(N3CCN(c4ccccc4)CC3)nc2n1 -0.0994%
COc1cc(C2C(C(=O)c3sc(C)nc3C)=C(O)C(=O)N2CCN(C)C)cc(OC)c1OC (centres undefined) 0.746%
CCCc1nc2scc(-c3ccc(C)cc3)c2c(=O)n1N -1.81%
CCOc1ccc(NC(=O)CC(Cc2ccc(Cl)cc2)C(=O)O)cc1 (centres undefined) -0.804%
Cc1cc(-n2cnc(-c3cn(C)nc3C)n2)no1 -0.598%
Cc1cc(C)n(CC(C)NCc2c(C(=O)N3CCOCC3)nc3c(C)cccn23)n1 (centres undefined) 0.659%
COc1ccccc1C1C(C(N)=O)=C(C)Nc2nc(CCCO)nn21 (centres undefined) -0.498%
CCCCN(C)c1ccc([N+](=O)[O-])cc1 -3.03%
CC1CCCCC1NC(=O)CCS(=O)(=O)c1ccc2c(c1)NC(=O)CO2 (centres undefined) -0.536%
CC(=O)c1c(O)cc2n(c1=O)-c1ccc(Cl)cc1C2(C)C -2.37%
